Results pooled from the literature.
Read-out: metabolic stability
Species: human

C[C@H]1C[C@@H](N2C(=N)N[C@](C)(c3cccc(NC(=O)c4cccc(C#N)c4)c3Cl)CC2=O)CCO1
hepatocyte CLint (hepatocytes; 0.5 µM): 5 µL/min/10⁶ cells

C=CC(=O)Nc1cc(Nc2nccc(Nc3cc(Cl)c(F)cc3C(C)(C)O)n2)c(OC)cc1N1CC[C@@H](N(C)C)C1
hepatocyte CLint (hepatocytes): 3.3 µL/min/10⁶ cells

c1ccc(-c2nc(Nc3ccn4nccc4c3)c3ccccc3n2)nc1
microsomal CLint (liver microsomes): 120 µL/min/mg

Fc1ccc(Nc2c(-c3cccnn3)nc3ccccn23)cc1
microsomal CLint (liver microsomes; 3 µM, pH 7.4): 64 µL/min/mg

O=c1[nH]c(=S)n(Cc2ccc(Cl)cc2CNCC(F)(F)F)c2cc[nH]c12
hepatocyte CLint (hepatocytes): 4.3 µL/min/10⁶ cells

Fc1ccc(Nc2nc(-c3ccccn3)nc3ccccc23)cc1
microsomal CLint (liver microsomes): 67 µL/min/mg

COc1ccc(-c2nc3ccc(OC)cn3c2Nc2ccc(F)cc2)nc1
microsomal CLint (liver microsomes; 3 µM, pH 7.4): 44 µL/min/mg

Fc1ccccc1Nc1nc(-c2ccccn2)nc2ccccc12
microsomal CLint (liver microsomes): 88 µL/min/mg

CN(c1ccc(F)cc1)c1c(-c2cc(Cl)ccn2)nc2ccccn12
microsomal CLint (liver microsomes; 3 µM, pH 7.4): 190 µL/min/mg

COc1cc(OC)cc(N(CCNC(C)C)c2ccc3ncc(-c4cnn(C)c4)nc3c2)c1
hepatocyte CLint (hepatocytes): 2.53 µL/min/10⁶ cells

N#Cc1ccccc1-c1nc(N2CCC(c3ccccn3)C2)c2ccccc2n1 (stereo not drawn)
microsomal CLint (liver microsomes): 350 µL/min/mg

COc1ccnc(-c2nc3ccc(OC)cn3c2Nc2ccc(F)cc2)c1
microsomal CLint (liver microsomes; 3 µM, pH 7.4): 240 µL/min/mg

CCCN(CCC)CCc1cccc2c1CC(=O)N2
hepatocyte CLint (hepatocytes; 1 µM): 1.7 µL/min/10⁶ cells

COc1ccnc(-c2nc3ccccn3c2Nc2ccc(F)cc2)c1
microsomal CLint (liver microsomes; 3 µM, pH 7.4): 120 µL/min/mg

c1ccc(CCNc2nc(-c3ccccn3)nc3ccccc23)nc1
microsomal CLint (liver microsomes): 42 µL/min/mg

C[C@@H](N)c1cc(Cl)ccc1Cn1c(=S)[nH]c(=O)c2[nH]ccc21
hepatocyte CLint (hepatocytes): < 1 µL/min/10⁶ cells

CC(C)(C)[Si](C)(C)OCCN(c1ccc(F)cc1)c1c(-c2ccccn2)nc2ccccn12
microsomal CLint (liver microsomes; 3 µM, pH 7.4): > 300 µL/min/mg

CNS(=O)(=O)Cc1ccc2[nH]cc(CCN(C)C)c2c1
hepatocyte CLint (hepatocytes; 5 µM): 2.8 µL/min/10⁶ cells

C[C@H]1C[C@@H](N2C(=N)N[C@](C)(c3cccc(Nc4ccc(C5CC5)nc4)c3Cl)CC2=O)CCO1
hepatocyte CLint (hepatocytes; 0.5 µM): 16 µL/min/10⁶ cells

c1ccc(C2CCN(c3nc(-c4cnn5c4CCCC5)nc4ccccc34)C2)nc1 (stereo not drawn)
microsomal CLint (liver microsomes): 176 µL/min/mg

NCc1ccccc1
hepatocyte CLint (hepatocytes; 5 µM): 16.7 µL/min/10⁶ cells
